Results from ChEMBL document CHEMBL1926642, “Relevance of the C-5 position to schweinfurthin induced cytotoxicity” (2011).

Legend:
Format in all cases: functional
A549 = assay: Ratio of GI50 for human A549 cells to GI50 for human SF295 cells after 48 hrs by sulforhodamine B assay
TK-10 = assay: Cytotoxicity against human TK10 cells assessed as cell growth at 10 uM after 48 hrs by sulforhodamine B assay relative to control; conditions: TK-10, 48 h, read-out: Activity
UO-31 = assay: Cytotoxicity against human UO31 cells assessed as cell growth at 10 uM after 48 hrs by sulforhodamine B assay relative to control; conditions: UO-31, 48 h, read-out: Activity
PC-3 = assay: Cytotoxicity against human PC3 cells assessed as cell growth at 10 uM after 48 hrs by sulforhodamine B assay relative to control; conditions: PC-3, 48 h, read-out: Activity
Method in brief: (§1)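 Compounds went through the NCI 60 cell-line screen, whose current protocol tests first at a single dose.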

MCF7 = assay: Cytotoxicity against human MCF7 cells assessed as cell growth at 10 uM after 48 hrs by sulforhodamine B assay relative to control; conditions: MCF7, 48 h, read-out: Activity; method in brief: as §1
MDA-MB-231 = assay: Cytotoxicity against human MDA-MB-231/ATCC cells assessed as cell growth at 10 uM after 48 hrs by sulforhodamine B assay relative to control; conditions: MDA-MB-231, 48 h, read-out: Activity; method in brief: as §1
MDA-MB-468 = assay: Cytotoxicity against human MDA-MB-468 cells assessed as cell growth at 10 uM after 48 hrs by sulforhodamine B assay relative to control; conditions: MDA-MB-468, 48 h, read-out: Activity; method in brief: as §1
K562 = assay: Cytotoxicity against human K562 cells assessed as cell growth at 10 uM after 48 hrs by sulforhodamine B assay relative to control; conditions: K562, 48 h, read-out: Activity; method in brief: as §1
NCI-H23 = assay: Cytotoxicity against human NCI-H23 cells assessed as cell growth at 10 uM after 48 hrs by sulforhodamine B assay relative to control; conditions: NCI-H23, 48 h, read-out: Activity; method in brief: as §1
NCI-H522 = assay: Cytotoxicity against human NCI-H522 cells assessed as cell growth at 10 uM after 48 hrs by sulforhodamine B assay relative to control; conditions: NCI-H522, 48 h, read-out: Activity; method in brief: as §1
COLO 205 = assay: Cytotoxicity against human COLO205 cells assessed as cell growth at 10 uM after 48 hrs by sulforhodamine B assay relative to control; conditions: COLO 205, 48 h, read-out: Activity; method in brief: as §1
HCC 2998 = assay: Cytotoxicity against human HCC2998 cells assessed as cell growth at 10 uM after 48 hrs by sulforhodamine B assay relative to control; conditions: HCC 2998, 48 h, read-out: Activity; method in brief: as §1
HCT-116 = assay: Cytotoxicity against human HCT116 cells assessed as cell growth at 10 uM after 48 hrs by sulforhodamine B assay relative to control; conditions: HCT-116, 48 h, read-out: Activity; method in brief: as §1
SW-620 = assay: Cytotoxicity against human SW620 cells assessed as cell growth at 10 uM after 48 hrs by sulforhodamine B assay relative to control; conditions: SW-620, 48 h, read-out: Activity
SNB-75 = assay: Cytotoxicity against human SNB75 cells assessed as cell growth at 10 uM after 48 hrs by sulforhodamine B assay relative to control; conditions: SNB-75, 48 h, read-out: Activity
LOX IMVI = assay: Cytotoxicity against human LOXIMVI cells assessed as cell growth at 10 uM after 48 hrs by sulforhodamine B assay relative to control; conditions: read-out: Activity; method in brief: as §1
Malme-3M = assay: Cytotoxicity against human MALME-3M cells assessed as cell growth at 10 uM after 48 hrs by sulforhodamine B assay relative to control; conditions: read-out: Activity; method in brief: as §1
SK-MEL-5 = assay: Cytotoxicity against human SK-MEL-5 cells assessed as cell growth at 10 uM after 48 hrs by sulforhodamine B assay relative to control; conditions: SK-MEL-5, 48 h, read-out: Activity; method in brief: as §1
UACC-62 = assay: Cytotoxicity against human UACC62 cells assessed as cell growth at 10 uM after 48 hrs by sulforhodamine B assay relative to control; conditions: UACC-62, 48 h, read-out: Activity
IGROV-1 = assay: Cytotoxicity against human IGROV1 cells assessed as cell growth at 10 uM after 48 hrs by sulforhodamine B assay relative to control; conditions: IGROV-1, 48 h, read-out: Activity; method in brief: as §1
OVCAR-3 = assay: Cytotoxicity against human OVCAR3 cells assessed as cell growth at 10 uM after 48 hrs by sulforhodamine B assay relative to control; conditions: OVCAR-3, 48 h, read-out: Activity; method in brief: as §1
OVCAR-4 = assay: Cytotoxicity against human OVCAR4 cells assessed as cell growth at 10 uM after 48 hrs by sulforhodamine B assay relative to control; conditions: OVCAR-4, 48 h, read-out: Activity; method in brief: as §1

Compound | RatioGI50 (A549) | growth at 10 µM (UO-31) [%] | growth at 10 µM (PC-3) [%] | growth at 10 µM (MCF7) [%] | growth at 10 µM (MDA-MB-231) [%] | growth at 10 µM (MDA-MB-468) [%] | growth at 10 µM (K562) [%] | growth at 10 µM (NCI-H23) [%] | growth at 10 µM (NCI-H522) [%] | growth at 10 µM (COLO 205) [%] | growth at 10 µM (HCC 2998) [%] | growth at 10 µM (HCT-116) [%] | growth at 10 µM (SW-620) [%] | growth at 10 µM (SNB-75) [%] | growth at 10 µM (LOX IMVI) [%] | growth at 10 µM (SK-MEL-5) [%] | growth at 10 µM (UACC-62) [%] | growth at 10 µM (IGROV-1) [%] | growth at 10 µM (OVCAR-3) [%] | growth at 10 µM (OVCAR-4) [%] | further results
COc1cc(/C=C/c2cc(O)c3c(c2)C[C@@H]2C(C)(C)[C@H](O)CC[C@@]2(C)O3)cc(O)c1C/C=C(\C)CCC=C(C)C | >30 |  |  |  |  |  |  |  |  |  |  |  |  |  |  |  |  |  |  |  | 
COc1cc(/C=C/c2cc3c(c(OC)c2)O[C@]2(C)CC[C@@H](O)C(C)(C)[C@H]2C3)cc(O)c1C/C=C(\C)CCC=C(C)C | 13 |  |  |  |  |  |  |  |  |  |  |  |  |  |  |  |  |  |  |  | 
COc1cc(/C=C/c2cc(Br)c3c(c2)C[C@@H]2C(C)(C)[C@H](O)CC[C@@]2(C)O3)cc(O)c1C/C=C(\C)CCC=C(C)C |  | 91 | 87.6 | 102 | 96.6 | 110 | 79.9 | 103 | 81.5 | 126 | 103 | 84.5 | 119 | 91.2 | 105 | 99.3 | 104 | 63.1 | 88.2 | 110 | growth at 10 µM (TK-10): 113%; growth at 10 µM (Malme-3M): 115%
COCc1cc(/C=C/c2cc(O)c(C/C=C(\C)CCC=C(C)C)c(OC)c2)cc2c1O[C@]1(C)CC[C@@H](O)C(C)(C)[C@H]1C2 |  | 98.4 | 79 | 103 | 81.3 | 116 | 72 | 100 | 72.2 | 130 | 99.3 | 68.5 | 129 | 84.2 | 92.7 | 108 | 90.7 | 65.3 | 94.8 | 108 | 
